Compounds with a hit are over-represented: about 4.1% of the library has one in this group of screens.
hERG rescue – hERG (human) protection from proarrhythmic block. activation (rescue from dofetilide block), less the hit threshold, % at 10 µM. actives 0.51% (n = 310,000). AID 1511. CHO-hERG, FluxOR thallium flux, dofetilide IC70 present. Q12809;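 active means activation above the mean of controls blocked by dofetilide plus 5 SD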;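 further: thallium influx through hERG after potassium depolarization seen as dye fluorescence rise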
KCNQ1 pot – potentiators or activators of human KCNQ1 potassium channel | P51787 | CHO-K1 KCNQ1, thallium flux FluxOR fluorescence; hits give high values | B-score at 10 µM | actives 0.35% (n = 310,000) | AID 2648;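 active means fluorescence ratio B-score, a plate-corrected score, at least three library SD, with initial intensity B-score within 5 SD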
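Material: CHO-K1 cells stably expressing KCNQ1. Medium: assay buffer for compound exposure, DMSO matched across wells. Reagent: K+/Tl+ depolarizing stimulus. Compound dosing: single-concentration screen. Times: 37 °C overnight plating, 90-min dark dye load, 20-min compound pretreatment. Technique: FluxOR Tl+ flux fluorescence.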
Cl transport mod – KCC2 (human) Cl- transport modulation. Q9H2X9. KCC2 cells, thallium flux FluoZin-2 fluorescence. B-score of Tl+ flux slope (higher = more flux/activation; lower = inhibition) at 10 µM. actives 2.2% (n = 190,000);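 active means thallium flux slope and its plate-corrected score both differing from the plate sample mean at a set confidence after two filtering rounds, in either direction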;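 further: slope of fluorescence scaled to starting intensity during 10 to 20 s after thallium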
KCNQ1 block – inhibitors of human KCNQ1 potassium channel; P51787; CHO-K1 KCNQ1, FluxOR thallium flux fluorescence; hits give high values; B-score at 10 µM; actives 1.3% (n = 310,000);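 active means compounds whose thallium flux B-score, printed positive for inhibition, exceeds three library SD while starting fluorescence stays within three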;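 further: channel opened by potassium depolarization with thallium stimulus after 20 min compound exposure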
KCNK9 inh – human KCNK9 channel inhibition; Q9NPC2; HEK293 KCNK9, FluxOR thallium flux fluorescence; hits give low values; B-score at 10 µM; actives 1.2% (n = 310,000); AID 488922;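 active means ratio B-score over 3 SD below the library mean, with starting fluorescence within 5 SD of its mean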;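 further: negative B-score means less thallium flux so channel inhibition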
KCNK3 block – human KCNK3 channel inhibition, primary screen; B-score at 10 µM; CHO-KCNK3 thallium flux, FluxOR fluorescence; hits give low values; O14649; actives 0.84% (n = 340,000); AID 602410;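 active means B-score under library mean minus 4 SD, starting fluorescence ratio at most library mean plus 5 SD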;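 further: more negative B-score means stronger inhibition of thallium flux through KCNK3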
Target sequence (O14649 whole entry, looked up): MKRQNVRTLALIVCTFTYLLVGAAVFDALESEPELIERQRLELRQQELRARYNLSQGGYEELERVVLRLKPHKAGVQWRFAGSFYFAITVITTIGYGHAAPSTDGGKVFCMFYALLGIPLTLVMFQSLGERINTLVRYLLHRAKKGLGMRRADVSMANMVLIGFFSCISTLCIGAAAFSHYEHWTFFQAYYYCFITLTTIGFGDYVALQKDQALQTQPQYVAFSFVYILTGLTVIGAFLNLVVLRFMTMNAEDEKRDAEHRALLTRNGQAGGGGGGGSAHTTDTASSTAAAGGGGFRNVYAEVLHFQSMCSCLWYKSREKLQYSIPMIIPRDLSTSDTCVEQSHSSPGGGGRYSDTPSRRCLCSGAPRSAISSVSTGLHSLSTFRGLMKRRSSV
KCNK9 inh conf – confirmation of human KCNK9 potassium channel inhibitors; shares compounds with KCNK9 inh; HEK293 KCNK9 cells, FluxOR thallium flux fluorescence; actives 43% (n = 4,900); inhibition, % at 10 µM; AID 492992;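 active means thallium signal inhibited by more than 5 SD of the compound-free buffer control wells, on both duplicate plates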;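 further: 0% = assay buffer control wells without compound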
Kir2-1 spec – selectivity of KCNK9 modulators against mouse Kir2.1; Kir2.1 cells, FluxOR thallium flux fluorescence; actives 4% (n = 4,900); AID 492993; inhibition, % at 10 µM; shares compounds with KCNK9 inh;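 active means thallium signal drop more than 5 SD beyond the mean of the no-compound control wells, seen in both duplicate plates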;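 further: signal is fluorescence rise after thallium addition divided by baseline fluorescence; plate controls were assay buffer only for no effect and full block by chlorpromazine control for full effect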
HEK293 Tl ctr – second check of KCNK9 modulator effects in non-induced HEK293 cells. AID 492997. shares compounds with KCNK9 inh. FluxOR thallium flux. inhibition, % at 10 µM. actives 40% (n = 4,900);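 active means thallium signal drop beyond 5 SD of the untreated control mean, on both duplicate plates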;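 further: plate controls were buffer only IC0 wells for no effect and SID17386958 at its maximal inhibitory level for full effect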
An asterisk follows results filed as active; i = inactive; . = no result given.

SMILES	hERG rescue	KCNQ1 pot	Cl transport mod	KCNQ1 block	KCNK9 inh	KCNK3 block	KCNK9 inh conf	Kir2-1 spec	HEK293 Tl ctr
CN(CC(=O)Nc1cccc(F)c1)C(=O)c1cccc(S(=O)(=O)N2CCN(c3ccc(F)cc3)CC2)c1	.	.	.	.	.	i	.	.	.
COC(=O)c1ccccc1NC(=O)c1ccc(F)cc1	-5.2	i	-1.2	i	i	i	.	.	.
CC(=O)N=c1sc2ccccc2n1C	-7.5	i	0.0583	i	i	i	.	.	.
CCOC(=O)c1ccccc1N/C=C/C(=O)c1cccs1	-4.3	i	-1.42	i	-9.78*	i	50.0%*	i	39.0%*
Cc1ccc(OCCOCCOc2cccc3cccnc23)c(Br)c1	-10.0	i	-2.08	i	i	i	i	i	i
CCCn1c(N)c(C(=O)CSc2nnc(N)s2)c(=O)[nH]c1=O	.	.	.	.	.	i	.	.	.
CCCNc1ncc2c(=O)[nH][nH]c(=O)c2n1	.	.	.	.	.	i	.	.	.
Cc1ccc(S(=O)(=O)c2c(C)cc(C)nc2Cl)cc1	-11.5	i	.	i	i	i	.	.	.
COc1ccc(/C=C/C(=O)NC(=S)N2CCN(C)CC2)cc1	-6.0	i	0.726	i	i	i	.	.	.
O=C(C(Cc1ccccc1)n1cccc1)N1CCN(c2ccccc2)CC1 (centres undefined)	-3.9	i	-0.165	i	i	i	.	.	.
Cc1ccccc1C1C2=C(Nc3[nH]n(-c4ccccc4)c(=O)c31)c1ccccc1C2=O (centres undefined)	.	.	-3.19	.	.	.	.	.	.
O=C(CC(Nc1ccccc1)c1ccc(F)cc1)c1ccccc1 (centres undefined)	-14.0	i	-1.73	i	-9.72*	i	60.0%*	i	42.5%*
Cc1cc2[nH]c(=S)[nH]c2cc1C	-10.8	i	0.169	i	i	i	.	.	.
Fc1ccc(NCc2nnc(SCc3ccccc3)o2)cc1	-4.0	i	-3.01	i	i	i	.	.	.
CC(C)NC(=O)Nc1ccc2c(c1)C(=O)N([C@H](C)CO)C[C@H](C)[C@@H](CN(C)C(=O)NC(C)C)O2	.	.	.	.	.	i	.	.	.
Oc1ccc(/C=N/Nc2nc(N3CCCCCC3)nc(N3CCCCCC3)n2)c(O)c1	-15.0	i	-0.315	i	i	i	.	.	.
Cc1cc(=O)n2[nH]c(SCc3ccccc3)nc2n1	-1.6	i	-2.86	i	i	i	.	.	.
CCOC(=O)c1cccc(N/C=C/C(=O)c2ccc(OC)c(OC)c2)c1	4.3	i	.	i	-16.4*	i	76.0%*	i	38.5%*
COc1ccc(C(=O)Nc2cccc(-c3nnc(-c4ccco4)o3)c2)cc1	-26.7	i	.	i	i	i	.	.	.
CSc1nc2[nH]c(=O)n(O)c(=O)c2n1Cc1ccccc1	.	.	.	.	.	i	.	.	.
CC(=O)Nc1ccc(C(=O)CN2C(=O)NC3(CCCc4ccccc43)C2=O)c(F)c1 (centres undefined)	.	.	.	.	.	i	.	.	.
CCC(C)(C)n1nnnc1C(c1ccc(C)cc1)N1CCSCC1 (centres undefined)	-2.9	i	-0.546	i	i	i	.	.	.
O=C(Nc1nnc(CC(c2ccccc2)c2ccccc2)s1)c1ccco1	-16.3	i	0.00668	i	i	i	.	.	.
Cc1ccc(CON=C2CCN(c3ncc(C(F)(F)F)cc3Cl)CC2)cc1	-9.2	i	0.124	i	i	i	i	i	i
Cc1ccc(CN2CCN(/N=C\C(Br)=C\c3ccccc3)CC2)cc1	-0.7	i	-0.723	i	i	i	i	i	i
SMILES	hERG rescue	KCNQ1 pot	Cl transport mod	KCNQ1 block	KCNK9 inh	KCNK3 block	KCNK9 inh conf	Kir2-1 spec	HEK293 Tl ctr
COC(=O)c1ccccc1NC(=O)CN(C)Cc1ccccc1	-7.4	i	-0.456	i	-9.9*	i	39.0%*	i	38.5%*
COc1ccc(C)cc1NC(=O)C(OC(=O)Cn1cnc2c1c(=O)n(C)c(=O)n2C)c1ccccc1 (centres undefined)	-14.8	i	.	i	i	i	.	.	.
COc1cc(OC)cc(C(=O)NNC(=O)c2ccc(S(=O)(=O)N3CC(C)OC(C)C3)cc2)c1 (centres undefined)	-8.6	i	0.00361	i	i	i	.	.	.
COc1ccc(C(=O)n2cnc3ccccc32)cc1	-5.7	i	.	i	i	i	.	.	.
COCCN(Cc1nc(C(c2ccccc2)c2ccccc2)no1)C(C)C	-4.0	i	.	i	-8.66*	i	i	i	i
CC1(C)OC2OC(C3COC(=O)O3)C(OC(=O)c3ccccc3)C2O1 (centres undefined)	.	.	.	.	.	i	.	.	.
Cc1ccccc1CN1CCN(S(=O)(=O)c2cccc3nsnc23)CC1	-6.4	i	.	i	i	i	i	i	i
C[C@H]1[C@@H](c2ccccc2)Oc2ccc(Cl)cc2S(=O)(=O)N1Cc1ccc(F)cc1F	.	.	.	.	.	i	.	.	.
O=C(c1sc2ccccc2c1Cl)N1CCN(c2ccccc2F)CC1	-7.3	i	0.539	i	i	i	i	i	i
Cc1ccc(Cc2nnc3n(-c4ccccc4)nc(C(=O)c4ccccc4)n3c2=O)cc1	-3.0	i	0.667	i	i	i	i	i	i
Cc1cc(C)n(-c2nnc(C)n2/N=C/c2cc(Br)ccc2OCc2ccccc2)n1	-14.4	i	-4.55	i	-8.65*	i	41.0%*	i	i
Cc1ccc(C(=O)Nc2cccc(C(=O)NCc3ccccc3)c2)o1	-10.1	i	0.223	i	i	i	.	.	.
CCOCC(=O)Nc1cc(C(=O)Nc2cc(C)cc(C)c2)ccc1Cl	-9.8	i	.	i	i	.	.	.	.
O=C1CSC(=S)N1/N=C/c1cc(Br)c(O)c(Br)c1	-32.8	i	.	i	-9.83*	i	64.0%*	57.0%*	70.5%*

High-throughput results from PubChem.
